Source: PubChem (several laboratories)
An excerpt weighted towards active compounds, which were near 5.4% of everything screened.
CSC inhib = cancer stem cell inhibition. cancer stem cell-like cells viability, luminescence. inhibition, % at 7.5 µM. 300,000 compounds, 1.1% hits. AID 2717; in the data active = inhibition above about 75%; tested in HMLE shEcad cells
Mdm2 MdmX PPI = human Mdm2/MdmX binding inhibition. AID 485346. 330,000 compounds, 3% hits. O15151+Q00987. inhibition, % at 8 µM. SaOS-2 split-luciferase Mdm2/MdmX complementation, luminescence;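 active = inhibition of at least 50% at 8 µM in the primary screen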
Target sequence (O15151 whole entry, looked up): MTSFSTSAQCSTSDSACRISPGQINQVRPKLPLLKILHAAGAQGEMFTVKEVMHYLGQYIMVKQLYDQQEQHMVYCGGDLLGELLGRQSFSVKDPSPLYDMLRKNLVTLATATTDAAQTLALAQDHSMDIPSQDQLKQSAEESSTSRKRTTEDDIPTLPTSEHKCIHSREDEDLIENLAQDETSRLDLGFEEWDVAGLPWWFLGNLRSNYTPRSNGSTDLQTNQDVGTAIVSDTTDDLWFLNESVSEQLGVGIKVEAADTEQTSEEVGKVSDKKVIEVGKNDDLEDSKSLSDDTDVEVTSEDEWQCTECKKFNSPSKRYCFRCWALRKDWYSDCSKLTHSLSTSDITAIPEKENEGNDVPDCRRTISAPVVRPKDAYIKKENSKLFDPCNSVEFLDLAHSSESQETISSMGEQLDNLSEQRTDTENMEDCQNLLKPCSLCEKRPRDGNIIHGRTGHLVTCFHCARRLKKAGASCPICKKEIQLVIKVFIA
Target sequence (Q00987 whole entry, looked up): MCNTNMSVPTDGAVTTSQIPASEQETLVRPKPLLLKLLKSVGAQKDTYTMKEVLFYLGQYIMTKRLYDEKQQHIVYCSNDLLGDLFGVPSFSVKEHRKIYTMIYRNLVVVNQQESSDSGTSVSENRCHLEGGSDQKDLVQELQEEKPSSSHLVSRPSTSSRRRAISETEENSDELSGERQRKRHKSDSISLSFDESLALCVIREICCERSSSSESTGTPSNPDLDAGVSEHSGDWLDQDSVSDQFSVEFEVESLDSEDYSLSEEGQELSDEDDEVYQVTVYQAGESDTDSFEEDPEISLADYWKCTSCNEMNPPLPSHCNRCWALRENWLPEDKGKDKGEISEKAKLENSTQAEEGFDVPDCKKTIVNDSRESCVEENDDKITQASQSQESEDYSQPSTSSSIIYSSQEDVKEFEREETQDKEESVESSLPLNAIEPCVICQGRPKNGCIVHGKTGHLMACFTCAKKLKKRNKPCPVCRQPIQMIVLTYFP
aSyn UTR inh = MLPCN primary screen, SNCA 5' untranslated region. 300,000 compounds, 0.82% hits. alpha-synuclein 5'UTR reporter, inhibitor activity. inhibition, % (tested at 7.5 µM). AID 1813; in the data active = inhibition above about 60%;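 note: H4 neuroglioblastoma cells stably carrying SNCA 5'UTR luciferase fusion; 0% = DMSO wells and 100% = positive control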
T cruzi repl = blocks replication of Trypanosoma cruzi | inhibition, % (no concentration beside the values) | 300,000 compounds, 1.4% hits | T. cruzi beta-gal in NIH3T3, luminescence, 90 h | AID 1885;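 active = mean inhibition across valid replicates above about 55%, limit read from the data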;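 note: signal also drops with host cell toxicity which is not excluded here; 0% = plate median of DMSO wells and 100% = zero luminescence signal; higher percent means less beta-gal luminescence so fewer parasites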
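Test system: β-gal T. cruzi (Tulahuen C4) inside NIH/3T3 cells / Quantity: 5,000 cells/well / Measured by: luminescence from GalScreen with 0.05% NP40, read after 60 min / Medium: DMEM plus 2% FBS / Measure: parasite load inhibition, % / Reagent: Tulahuen C4 trypomastigotes, 5000/well / Schedule: co-culture of at least 90 h after 3 h attachment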
SKKanGAS inh = inhibitors of SKKanGAS S. pyogenes growth in kanamycin (SK-promoter or general growth effect); BacTiter-Glo, 6 h; AID 1662; 300,000 compounds, 1.3% hits; inhibition, % at 7.5 µM;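 active = mean replicate score, as percent of positive control median, at least 50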;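 note: strain carries kanamycin resistance gene driven by streptokinase promoter and grows in 40 µg/ml kanamycin; loss of luminescence reflects streptokinase promoter inhibition or plain growth inhibition; 0% = median of DMSO wells and 100% = positive control at its reference dose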
* = called active by the depositor; nt = no result given; ! = a repeat was not active.

SMILES	CSC inhib	Mdm2 MdmX PPI	aSyn UTR inh	T cruzi repl	SKKanGAS inh
CC1CC1C(=O)N1CCN(S(=O)(=O)c2cc(C(F)(F)F)cc(C(F)(F)F)c2)CC1 (configuration not stated)	78.7*	18.3	nt	nt	nt
O=C(c1cc(-c2ccncc2)nc2ccc(Cl)cc12)N1CCN(Cc2ccc3c(c2)OCO3)CC1	17.3	40.5	12.3	71.7*	10.7
Fc1ccc(CO/N=C/C2=C(Cl)c3ccccc3CC2)cc1	2.0	17.4	-60.1	-5.7	79.0*
Cc1ccc2nc(-c3ccncc3)cc(C(=O)N3CCOCC3)c2c1	-2.9	19.0	-4.5	4.2	3.2
Cc1ccnc(OC(C(=O)O)C(OCc2ccccc2)(c2ccc(F)cc2)c2ccc(F)cc2)n1 (configuration not stated)	2.2	14.5	7.1	2.8	16.8
O=C1NC(=O)/C(=C\c2ccc(Br)o2)S1	13.8	9.4	-18.1	68.6*	-8.0
Cc1ccc2[nH]c(-c3ccccc3)cc(=O)c2c1	10.6	10.9	88.6*	-4.8	6.4
CC(C)(C)c1ccc(C(CC(=O)O)NC(=O)Cc2ccccc2)cc1 (configuration not stated)	-17.3	29.5	0.2	-8.4	-1.8
Cc1cc2oc(=O)c(CC(=O)NCCCO)c(C)c2c2occ(C(C)(C)C)c12	21.4	23.1	-45.5	0.6	-5.0
COc1cc([N+](=O)[O-])cc(/C=N/NC(=O)C(C)Nc2cccc(C)c2)c1O (configuration not stated)	nt	36.1	11.0	8.8	58.6*
c1ccc(CN2CCN(c3nc4ccccc4c4ccccc34)CC2)cc1	12.4	-0.9	-4.0	23.5	76.4*
CCOc1ccc(/C=C/C(=O)c2ccccc2)cc1OC	22.5	10.0	-112.5	-3.9	16.7
CCOc1ccc(C(=O)c2cc([N+](=O)[O-])ccc2N2CCOCC2)cc1	58.2	nt	79.1*	-5.0	-3.3
CC(Sc1nnc(Cc2ccccc2)n1C)C(=O)NC1CC1 (configuration not stated)	nt	2.5	nt	nt	nt
CCOC(=O)N1CCN(Cc2ccc(OCC(O)CN3CCCCC3)cc2)CC1 (configuration not stated)	-15.3	35.3	10.1	5.9	2.6
O=C1NC(=O)/C(=C\c2ccsc2)N1	0.5	-4.3	7.2	1.3	-3.3
CC(C)c1ccc(NC(=O)c2cc3c(=O)n(C)c4ccccc4c3n2C)cc1	75.8*	41.8	21.4	60.3*	13.1
O=C(CSc1nc2ccccc2s1)NNC(=O)Nc1ccc(Cl)c(Cl)c1	6.2	-10.8	9.1	-3.4	22.8
COc1ccc(N2CCN(Cc3nc(N)nc(N4CCCc5ccccc54)n3)CC2)cc1	20.3	-12.9	11.3	7.4	38.5
Cc1ccccc1C1c2[nH]c3ccccc3c2CCN1Cc1cccn1-c1ncccn1 (configuration not stated)	nt	25.6	9.7	55.0*	-12.4
CCCCNc1c(-c2ccc(SC3CCCCC3)cc2)nc2ccccn12	81.8*	-62.5	-83.0	71.2*	71.0*
COC(=O)c1c(NC(=O)c2ccco2)sc2c1CCC2	76.5*	-17.6	-19.7	5.3	3.8
COc1ccc(S(=O)(=O)N2CCOCC2)cc1NC(=O)COc1ccc(C)cc1	-0.2	24.3	nt	nt	nt
Cc1nn(CCc2nn[nH]n2)c2nc(-c3ccc(C4CCCCC4)cc3)cc(C(F)(F)F)c12	110.4*	37.0	-30.1	24.8	103.8*
CC(C)(C)Cc1nc(-c2ccc(Cl)cc2)no1	-9.5	-31.7	-39.7	-7.7	-0.6
SMILES	CSC inhib	Mdm2 MdmX PPI	aSyn UTR inh	T cruzi repl	SKKanGAS inh
CCOC(=O)c1nn(-c2ccc(F)cc2)c(-c2ccccc2)c1C(=O)c1ccccc1	78.3*	-6.9	21.0	38.7	-20.9
O=C(CC1NCCc2ccccc21)Nc1ccc(Oc2ccccc2)cc1 (configuration not stated)	95.0*	8.4	12.9	41.9	14.8
COc1ccc(-c2cc(C(=O)NNC(=S)NC(=O)c3c(-c4ccccc4)noc3C)[nH]n2)cc1	23.3	18.3	16.1	4.3	93.0*
Cc1ccc(-c2nc3c(c(=O)[nH]c(=O)n3Cc3ccccc3)n2Cc2ccccc2)o1	nt	nt	7.7	18.1	29.4
CCOc1ccccc1C(=O)OCC(=O)Nc1nnc(-c2ccccc2)o1	-0.2	20.7	17.3	-11.9	77.2*
O=C(NCC(=O)N1CCN(c2ncccn2)CC1)c1ccc(F)cc1	6.8	-24.9	nt	nt	nt
CCOc1ccc(Nc2nc(N3CCCC3)nc(N3CCN(c4ccc(OC)cc4)CC3)n2)cc1	nt	9.3	11.1	61.1*	30.4
